Assay results as given in paper PMC5594746 (Journal of biomolecular screening, 2016).

Assays:
[1] = system: NDI associated V2R mutants; conditions: cited from earlier work
[2] = system: V2R + DOX; experiment: V2R + Dox cAMP counterscreen; format: cell-based; conditions: Tet minus promoter inactive, no receptor protein made
How it was run: (§1)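 Cryopreserved cells carrying tet-regulated hV2R L83Q were thawed and plated at 2,000/well in growth medium. Compound was pin-added (0.4% DMSO), then incubated 17 h at 37 °C, 5% CO2. Cells were stimulated with 5 μM vasopressin (final) in serum-free medium containing 2.5 mM IBMX for 2 h. After 10 min at room temperature, cAMP-Glo was added (19 min), then Kinase-Glo (10 min). Luminescence, inversely proportional to cAMP, was read.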

[3] = molecular target: V2R; conditions: regardless of species tested; cited from earlier work
[4] = molecular target: mutant hV2R [L83Q] (Homo sapiens, UniProt P30518, L83Q); experiment: V2R pharmacoperone cAMP luminescence; format: cell-based; conditions: for activity as powder (active = EC50 ≤ 5 μM): de novo powder samples, titration assay, tested for the first time as powders
How it was run: as §1

Structure (SMILES) | activity as powder (active = EC50 ≤ 5 μM) [4] | further results
CCOc1ccc2c(c1)C1(CCC(OCCN3CCOCC3)CC1)C(=O)N2S(=O)(=O)c1ccc(C(=O)NC(C)(C)C)cc1OC (stereo not shown) [SR121463] | – | number of NDI associated V2R mutants on which active [1]: at least 8; response of + Dox cells [2]: non-responsive; Ki [3]: low nanomolar
CCN(CC)S(=O)(=O)c1ccc(C(=O)Nc2nc3ccc(Cl)cc3s2)cc1 [SR-01000392254] | lack of activity | –
COc1ccc2nc(NC(=O)c3ccc(S(=O)(=O)N4CCCCC4)cc3)sc2c1 [SR-01000393329] | lack of activity | –
Cc1ccc2nc(NC(=O)c3cc(I)ccc3Cl)sc2c1 [SR-01000405773] | lack of activity | –
O=C(Nc1nc2ccc(F)cc2s1)c1ccc(S(=O)(=O)N2CCCCC2)cc1 [SR-01000442043] | lack of activity | –
COc1ccc(-c2csc(NC(=O)c3ccc(S(=O)(=O)N4CC(C)CC(C)C4)cc3)n2)cc1C (stereo not shown) [SR-01000443595] | – | EC50 ([4]; de-novo powder sample, CRC format): 70 nM
Cc1ccc2nc(NC(=O)c3cccc(Cl)c3)sc2c1 [SR-01000461570] | lack of activity | –
CN[C@@H]1C[C@H]2O[C@@](C)([C@@H]1OC)n1c3ccccc3c3c4c(c5c6ccccc6n2c5c31)C(=O)NC4 [staurosporine, reference compound] | – | % activation, primary screen ([4]; singlicate, nominal 5.22 μM, normalized to SR121463 high control): ≤ −50%
